The source made the active and inactive calls. The rule behind the calls is not given here.
Key:
[1] = target: T1, Prostaglandin G/H synthase 1 (Ovis aries, UniProt P05979); test: Inhibition of ovine COX1 by enzyme immuno assay
T1 sequence (P05979 whole entry): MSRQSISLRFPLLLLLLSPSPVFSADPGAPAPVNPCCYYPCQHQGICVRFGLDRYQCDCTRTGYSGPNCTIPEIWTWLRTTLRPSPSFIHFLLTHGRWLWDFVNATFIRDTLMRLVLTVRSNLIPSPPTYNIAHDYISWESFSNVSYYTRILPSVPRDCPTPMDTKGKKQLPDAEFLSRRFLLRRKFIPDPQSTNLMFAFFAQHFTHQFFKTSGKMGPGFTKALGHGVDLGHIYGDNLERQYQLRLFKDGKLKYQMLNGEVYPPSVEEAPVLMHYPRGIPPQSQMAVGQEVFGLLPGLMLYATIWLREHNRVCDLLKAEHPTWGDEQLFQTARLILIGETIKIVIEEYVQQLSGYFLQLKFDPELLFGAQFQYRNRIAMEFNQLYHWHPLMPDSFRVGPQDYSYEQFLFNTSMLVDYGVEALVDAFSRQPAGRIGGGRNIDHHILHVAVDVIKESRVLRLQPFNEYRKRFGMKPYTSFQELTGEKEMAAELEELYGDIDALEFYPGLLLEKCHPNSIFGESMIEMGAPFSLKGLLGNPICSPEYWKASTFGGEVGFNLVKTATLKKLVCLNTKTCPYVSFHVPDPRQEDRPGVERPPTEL

Rattus norvegicus [2] = test: Antiinflammatory activity in rat assessed as inhibition of carrageenan-induced hind paw edema at 10 mg/kg, po measured after 3 hrs post dose; format: functional, organism-based; design: dose 10 mg/kg
Outline: (§1)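 Male Sprague-Dawley rats; paw edema induced with carrageenan; test compound given orally at the stated dose. Edema inhibition read 3 h after dosing, as a mean of n = 4. ED50 values were derived where determined.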

Rattus norvegicus [3] = test: Antiinflammatory activity in rat assessed as inhibition of carrageenan-induced hind paw edema at 50 mg/kg, po measured after 3 hrs post dose; format: functional, organism-based; design: dose 50 mg/kg; outline: as §1
Rattus norvegicus [4] = test: Antiinflammatory activity in po dosed rat assessed as inhibition of carrageenan-induced hind paw edema measured after 3 hrs post dose; format: functional; outline: as §1

SMILES | IC50 [1] [µM] | other results
CC(=O)Oc1cc(-c2cc(C(F)(F)F)nn2-c2ccc(S(C)(=O)=O)cc2)ccc1C | – | inhibition (Rattus norvegicus [2]): inactive
CC(=O)Oc1ccccc1C(=O)O [ASPIRIN] | – | ED50 (Rattus norvegicus [4]): 129 mg/kg
CC(=O)Oc1cccc(-c2cc(C(F)(F)F)nn2-c2ccc(S(C)(=O)=O)cc2)c1 | > 100 | –
Cc1ccc(-c2cc(C(F)(F)F)nn2-c2ccc(S(N)(=O)=O)cc2)c(O)c1 | 36 | inhibition (Rattus norvegicus [2]): inactive
CC(=O)Oc1ccc(-c2cc(C(F)(F)F)nn2-c2ccc(S(C)(=O)=O)cc2)cc1 | 80.3 | –
CC(C)Cc1ccc(C(C)C(=O)O)cc1 (centres undefined) [IBUPROFEN] | – | ED50 (Rattus norvegicus [4]): 67.4 mg/kg

Further lines, with some results ahead:

IC50 [1] [µM] | SMILES | other results
> 100 | CC(=O)Oc1cc(C)ccc1-c1cc(C(F)(F)F)nn1-c1ccc(S(C)(=O)=O)cc1 | –
> 100 | CC(=O)Oc1cc(C)ccc1-c1cc(C(F)(F)F)nn1-c1ccc(S(N)(=O)=O)cc1 | inhibition (Rattus norvegicus [3]): inactive
> 100 | CC(=O)Oc1ccccc1-c1cc(C(F)(F)F)nn1-c1ccc(S(N)(=O)=O)cc1 | –
> 100 | CC(=O)Oc1ccc(-c2cc(C(F)(F)F)nn2-c2ccc(S(N)(=O)=O)cc2)cc1 | inhibition (Rattus norvegicus [3]): inactive
> 100 | CC(=O)Oc1cc(-c2cc(C(F)(F)F)nn2-c2ccc(S(N)(=O)=O)cc2)ccc1C | inhibition (Rattus norvegicus [3]): inactive
> 100 | CC(=O)Oc1cccc(-c2cc(C(F)(F)F)nn2-c2ccc(S(N)(=O)=O)cc2)c1 | –
0.7 | CC(=O)Oc1cc(F)ccc1-c1cc(C(F)(F)F)nn1-c1ccc(S(N)(=O)=O)cc1 | ED50 (Rattus norvegicus [4]; Rattus norvegicus, po, 3 h, read-out: ED50): 42.3 mg/kg
> 100 | CC(=O)Oc1cc(F)ccc1-c1cc(C(F)(F)F)nn1-c1ccc(S(C)(=O)=O)cc1 | –

From ChEMBL document CHEMBL1833903, “Isomeric acetoxy analogs of celecoxib and their evaluation as cyclooxygenase inhibitors” (Bioorg Med Chem Lett, 2011)
